Reference: ChEMBL document CHEMBL4028818, “Tricyclic 4,4-dimethyl-3,4-dihydrochromeno[3,4-d]imidazole derivatives as microsomal prostaglandin E2 synthase-1 (mPGES-1) inhibitors: SAR and in vivo efficacy in hyperalgesia pain model” (Bioorg Med Chem Lett, 2017)

Assays:
[1] = target: Cytochrome P450 2D6 (Homo sapiens, UniProt P10635); assay: Inhibition of CYP2D6 in human liver microsomes at 1 uM measured after 20 mins in presence of NADPH by LC/MS/MS analysis; format: ADME
Outline: (§1)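 CYP isoforms 1A2, 2D6, 3A4, 2C9 and 2C19 were tested at 1 and 10 µM. Results are % inhibition compared with a no-inhibitor control, run in triplicate.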

[2] = target: T1, Prostaglandin E synthase (Homo sapiens, UniProt O14684); assay: Inhibition of mPGES-1 in human A549 cells assessed as decrease in IL1beta induced PGE2 release preincubated for 30 mins followed by IL-1beta addition after 16 to 20 hrs by HTRF method; format: cell-based
T1 sequence (O14684 whole entry): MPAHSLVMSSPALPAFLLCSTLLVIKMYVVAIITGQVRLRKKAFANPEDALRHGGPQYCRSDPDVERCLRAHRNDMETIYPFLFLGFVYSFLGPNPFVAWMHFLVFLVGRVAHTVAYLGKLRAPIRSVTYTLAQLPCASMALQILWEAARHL

[3] = target: T1, Prostaglandin E synthase; assay: Inhibition of recombinant human mPGES-1 expressed in CHO cells assessed as reduction in PGE2 formation using PGH2 a substrate preincubated for 10 mins followed by substrate addition measured after 1 min; format: cell-based
Outline: (§2)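 mPGES-1 enzyme inhibition. % inhibition values are means of two experiments in duplicate. IC50 values were derived from graphs of at least two experiments in duplicate.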

[4] = target: T2, Cytochrome P450 1A2 (Homo sapiens, UniProt P05177); assay: Inhibition of CYP1A2 in human liver microsomes at 1 uM measured after 20 mins in presence of NADPH by LC/MS/MS analysis; format: ADME; outline: as §1
T2 sequence (P05177 whole entry): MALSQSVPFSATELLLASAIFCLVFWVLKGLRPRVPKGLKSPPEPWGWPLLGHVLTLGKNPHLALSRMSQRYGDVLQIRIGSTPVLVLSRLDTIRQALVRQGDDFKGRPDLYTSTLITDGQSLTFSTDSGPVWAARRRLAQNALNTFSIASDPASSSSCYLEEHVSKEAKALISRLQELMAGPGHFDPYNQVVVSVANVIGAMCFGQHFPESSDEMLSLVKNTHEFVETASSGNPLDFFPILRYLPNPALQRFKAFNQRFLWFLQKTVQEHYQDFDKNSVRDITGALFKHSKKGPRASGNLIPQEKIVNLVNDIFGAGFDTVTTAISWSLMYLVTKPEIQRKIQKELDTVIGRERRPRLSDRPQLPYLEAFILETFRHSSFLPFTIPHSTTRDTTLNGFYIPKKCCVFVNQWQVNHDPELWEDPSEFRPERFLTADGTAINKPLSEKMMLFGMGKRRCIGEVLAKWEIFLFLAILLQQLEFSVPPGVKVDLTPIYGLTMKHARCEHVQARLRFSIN

[5] = target: Cytochrome P450 2C9 (Homo sapiens, UniProt P11712); assay: Inhibition of CYP2C9 in human liver microsomes at 1 uM measured after 20 mins in presence of NADPH by LC/MS/MS analysis; format: ADME; outline: as §1
[6] = Metabolic stability in human liver microsomes assessed as parent compound remaining at 1 uM after 60 mins in presence of NADPH by LC/MS/MS analysis; format: ADME, microsome; conditions: read-out: Stability
Outline: (§3)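 Compound at 1.0 µM was incubated with liver microsomes (1.0 mg/mL protein) at 37 °C for 60 min. Samples were analysed by LC/MS/MS as % parent remaining. Run in triplicate.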

[7] = target: CYP2C9 (Homo sapiens, UniProt P11712); assay: Inhibition of CYP2C9 in human liver microsomes at 10 uM measured after 20 mins in presence of NADPH by LC/MS/MS analysis relative to control; format: ADME; outline: as §1
[8] = target: Cytochrome P450 2C19 (Homo sapiens, UniProt P33261); assay: Inhibition of CYP2C19 in human liver microsomes at 1 uM measured after 40 mins in presence of NADPH by LC/MS/MS analysis; format: ADME; outline: as §1
[9] = Metabolic stability in Guinea pig liver microsomes assessed as parent compound remaining at 1 uM after 60 mins in presence of NADPH by LC/MS/MS analysis; format: ADME, Cavia porcellus, microsome; conditions: read-out: Stability; outline: as §3
[10] = target: Cytochrome P450 3A4 (Homo sapiens, UniProt P08684); assay: Inhibition of CYP3A4 in human liver microsomes at 1 uM measured after 20 mins in presence of NADPH by LC/MS/MS analysis; format: ADME; outline: as §1
[11] = target: CYP2D6 (Homo sapiens, UniProt P10635); assay: Inhibition of CYP2D6 in human liver microsomes at 10 uM measured after 20 mins in presence of NADPH by LC/MS/MS analysis relative to control; format: ADME; conditions: liver microsomes; outline: as §1
[12] = target: CYP3A4 (Homo sapiens, UniProt P08684); assay: Inhibition of CYP3A4 in human liver microsomes at 10 uM measured after 20 mins in presence of NADPH by LC/MS/MS analysis relative to control; format: ADME; outline: as §1
[13] = test system: Cavia porcellus; assay: Analgesic activity in Dunkin Hartley guinea pig hyperalgesia pain model assessed as inhibition of LPS-induced thermal hyperalgesia at 10 mg/kg, po qd administered 1 hr prior to LPS stimulation measured after 4.5 hrs by plantar test relative to control; format: functional
Outline: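 LPS was injected into the guinea pig plantar to induce thermal hyperalgesia, and compound was given orally. Response is expressed as % hyperalgesia, with a saline-injected naive group as 0% and the vehicle-treated LPS group as 100%. Values are mean ± SEM, n = 8 per dose group.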

[14] = target: T3, Prostaglandin E synthase (Homo sapiens) (UniProt O14684); assay: Inhibition of recombinant human mPGES-1 expressed in CHO cells assessed as reduction in PGE2 formation at 10 uM using PGH2 a substrate preincubated for 10 mins followed by substrate addition measured after 1 min relative to control; format: cell-based; outline: as §2
T3 sequence (whole entry): T1 sequence (O14684 whole entry)

[15] = target: T4, COX2 (Homo sapiens, UniProt P35354); assay: Inhibition of recombinant human N-terminal His-tagged COX2 expressed in baculovirus infected Sf21 insect cells assessed as decrease in PGE2 release at 10 uM using arachidonic acid as substrate preincubated for 15 mins followed by arachidonic acid addition measured after 5 mins relative to control; conditions: probe arachidonic acid
T4 sequence (P35354 whole entry): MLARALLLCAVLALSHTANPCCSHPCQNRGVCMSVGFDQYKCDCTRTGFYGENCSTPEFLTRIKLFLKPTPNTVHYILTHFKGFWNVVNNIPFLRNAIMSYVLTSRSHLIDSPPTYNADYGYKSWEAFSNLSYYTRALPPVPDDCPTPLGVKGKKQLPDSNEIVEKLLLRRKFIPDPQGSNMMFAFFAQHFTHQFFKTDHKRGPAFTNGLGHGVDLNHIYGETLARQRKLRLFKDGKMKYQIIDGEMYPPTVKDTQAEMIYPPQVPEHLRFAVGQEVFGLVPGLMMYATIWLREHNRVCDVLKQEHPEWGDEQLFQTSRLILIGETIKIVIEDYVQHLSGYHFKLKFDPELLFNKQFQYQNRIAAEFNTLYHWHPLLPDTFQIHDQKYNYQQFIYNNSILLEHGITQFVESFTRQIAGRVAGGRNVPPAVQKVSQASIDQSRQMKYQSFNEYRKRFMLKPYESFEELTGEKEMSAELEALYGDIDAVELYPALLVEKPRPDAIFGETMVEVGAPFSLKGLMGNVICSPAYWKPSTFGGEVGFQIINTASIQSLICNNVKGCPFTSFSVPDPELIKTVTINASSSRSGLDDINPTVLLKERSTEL

[16] = target: T5, Prostaglandin G/H synthase 2 (Homo sapiens, UniProt P35354); assay: Inhibition of recombinant human N-terminal His-tagged COX2 expressed in baculovirus infected Sf21 insect cells assessed as decrease in PGE2 release using arachidonic acid as substrate preincubated for 15 mins followed by arachidonic acid addition measured after 5 mins
T5 sequence (P35354 whole entry): T4 sequence (P35354 whole entry)

[17] = target: Prostaglandin G/H synthase 1 (Homo sapiens, UniProt P23219); assay: Inhibition of COX1 in human U937 cells assessed as decrease in PGE2 release using arachidonic acid as substrate preincubated for 15 mins followed by arachidonic acid addition measured after 5 mins; format: cell-based
[18] = target: T3, Prostaglandin E synthase (Homo sapiens); assay: Inhibition of recombinant human mPGES-1 expressed in CHO cells assessed as reduction in PGE2 formation at 1 uM using PGH2 a substrate preincubated for 10 mins followed by substrate addition measured after 1 min relative to control; format: cell-based; outline: as §2
[19] = Metabolic stability in rat liver microsomes assessed as parent compound remaining at 1 uM after 60 mins in presence of NADPH by LC/MS/MS analysis; format: ADME, microsome; conditions: read-out: Stability; outline: as §3
[20] = target: T4, COX2; assay: Inhibition of recombinant human N-terminal His-tagged COX2 expressed in baculovirus infected Sf21 insect cells assessed as decrease in PGE2 release at 1 uM using arachidonic acid as substrate preincubated for 15 mins followed by arachidonic acid addition measured after 5 mins relative to control; conditions: probe arachidonic acid

Chain of Cytochrome P450 2C19 (P33261 whole entry): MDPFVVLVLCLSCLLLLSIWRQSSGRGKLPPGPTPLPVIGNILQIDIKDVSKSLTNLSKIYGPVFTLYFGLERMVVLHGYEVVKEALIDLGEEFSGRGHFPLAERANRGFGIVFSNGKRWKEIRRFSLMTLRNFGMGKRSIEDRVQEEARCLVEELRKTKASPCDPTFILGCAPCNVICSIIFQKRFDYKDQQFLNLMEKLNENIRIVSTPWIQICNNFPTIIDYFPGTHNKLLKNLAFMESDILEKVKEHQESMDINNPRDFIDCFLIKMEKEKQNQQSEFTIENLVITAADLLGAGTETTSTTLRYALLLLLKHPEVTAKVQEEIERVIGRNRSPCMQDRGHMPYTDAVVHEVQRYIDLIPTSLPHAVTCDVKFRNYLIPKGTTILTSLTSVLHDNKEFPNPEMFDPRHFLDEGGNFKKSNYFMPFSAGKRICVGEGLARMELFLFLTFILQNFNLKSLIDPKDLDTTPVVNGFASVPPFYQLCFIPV
Chain of CYP2D6 (P10635 whole entry): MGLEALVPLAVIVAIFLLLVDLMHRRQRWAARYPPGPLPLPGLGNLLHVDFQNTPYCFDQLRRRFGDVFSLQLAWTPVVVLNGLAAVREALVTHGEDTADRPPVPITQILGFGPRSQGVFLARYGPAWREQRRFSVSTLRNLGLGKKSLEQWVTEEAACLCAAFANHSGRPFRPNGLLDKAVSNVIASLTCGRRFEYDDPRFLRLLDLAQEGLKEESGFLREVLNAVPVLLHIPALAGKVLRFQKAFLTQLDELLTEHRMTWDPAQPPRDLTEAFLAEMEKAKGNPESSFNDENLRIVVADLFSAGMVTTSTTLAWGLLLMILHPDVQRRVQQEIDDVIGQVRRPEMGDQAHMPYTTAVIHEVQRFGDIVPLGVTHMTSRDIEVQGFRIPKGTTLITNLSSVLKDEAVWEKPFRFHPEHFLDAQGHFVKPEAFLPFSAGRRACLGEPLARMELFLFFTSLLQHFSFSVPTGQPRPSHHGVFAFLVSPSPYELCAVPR
Chain of Cytochrome P450 2D6 (P10635 whole entry, canonical isoform): as the sequence (P10635 whole entry) above
Chain of Cytochrome P450 2C9 (P11712 whole entry): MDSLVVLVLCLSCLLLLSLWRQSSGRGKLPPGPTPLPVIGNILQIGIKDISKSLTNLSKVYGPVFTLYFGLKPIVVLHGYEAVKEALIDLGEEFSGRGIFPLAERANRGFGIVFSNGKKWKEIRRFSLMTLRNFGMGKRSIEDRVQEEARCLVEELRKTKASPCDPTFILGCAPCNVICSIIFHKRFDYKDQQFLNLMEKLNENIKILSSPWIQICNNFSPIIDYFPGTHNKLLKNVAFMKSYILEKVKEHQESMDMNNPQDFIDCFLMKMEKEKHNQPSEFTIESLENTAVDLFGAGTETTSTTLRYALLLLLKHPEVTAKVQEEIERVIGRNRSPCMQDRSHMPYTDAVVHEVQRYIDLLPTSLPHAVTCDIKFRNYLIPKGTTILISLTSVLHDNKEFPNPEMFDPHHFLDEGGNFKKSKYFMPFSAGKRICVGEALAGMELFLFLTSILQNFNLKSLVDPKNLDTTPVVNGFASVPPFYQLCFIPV
Chain of CYP2C9 (P11712 whole entry): as above
Chain of CYP3A4 (P08684 whole entry): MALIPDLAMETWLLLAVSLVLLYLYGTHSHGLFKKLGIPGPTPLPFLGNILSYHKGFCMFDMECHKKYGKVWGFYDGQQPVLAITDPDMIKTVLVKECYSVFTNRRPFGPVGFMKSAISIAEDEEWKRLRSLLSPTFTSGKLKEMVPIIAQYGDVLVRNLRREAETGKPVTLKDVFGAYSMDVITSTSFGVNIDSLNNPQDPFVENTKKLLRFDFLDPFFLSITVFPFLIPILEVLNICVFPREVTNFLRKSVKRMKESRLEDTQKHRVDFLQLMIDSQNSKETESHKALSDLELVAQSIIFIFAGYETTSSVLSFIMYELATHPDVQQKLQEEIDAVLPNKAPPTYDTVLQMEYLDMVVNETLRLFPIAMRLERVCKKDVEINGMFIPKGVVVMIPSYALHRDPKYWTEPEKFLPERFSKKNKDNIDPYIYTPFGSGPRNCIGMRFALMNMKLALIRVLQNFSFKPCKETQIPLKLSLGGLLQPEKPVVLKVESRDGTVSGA
Chain of Cytochrome P450 3A4 (P08684 whole entry): as above
Chain of Prostaglandin G/H synthase 1 (P23219 whole entry): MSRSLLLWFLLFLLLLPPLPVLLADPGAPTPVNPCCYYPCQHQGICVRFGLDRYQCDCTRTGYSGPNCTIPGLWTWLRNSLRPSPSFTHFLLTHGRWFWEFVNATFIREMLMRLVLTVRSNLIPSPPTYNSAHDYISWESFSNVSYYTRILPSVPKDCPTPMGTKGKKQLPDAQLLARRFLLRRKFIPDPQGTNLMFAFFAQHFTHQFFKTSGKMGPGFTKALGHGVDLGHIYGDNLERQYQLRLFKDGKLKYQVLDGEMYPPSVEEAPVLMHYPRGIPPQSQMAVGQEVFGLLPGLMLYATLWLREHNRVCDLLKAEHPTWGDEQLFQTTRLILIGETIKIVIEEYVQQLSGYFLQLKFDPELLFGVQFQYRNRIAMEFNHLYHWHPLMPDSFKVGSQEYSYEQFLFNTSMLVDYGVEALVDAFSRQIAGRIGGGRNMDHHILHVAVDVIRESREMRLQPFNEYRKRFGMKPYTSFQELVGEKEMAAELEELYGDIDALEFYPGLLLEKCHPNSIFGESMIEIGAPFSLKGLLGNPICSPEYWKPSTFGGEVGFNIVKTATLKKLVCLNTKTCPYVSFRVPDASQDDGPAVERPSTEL

SMILES | inhibition (INH) [1] | IC50 [2] | IC50 [3] | inhibition (INH) [4] | inhibition (INH) [5] | remaining at 1 h, 1 µM [6] | inhibition at 20 min, 10 µM [7] | inhibition (INH) [8] | remaining at 1 h, 1 µM [9] | inhibition (INH) [10] | inhibition at 20 min, 10 µM [11] | inhibition at 20 min, 10 µM [12] | inhibition in vivo at 10 mg/kg [13] | inhibition [14] | inhibition at 5 min, 10 µM [15] | IC50 [16] | IC50 [17] | inhibition [18] | remaining at 1 h, 1 µM [19] | inhibition at 5 min, 1 µM [20]
CC1(C)Oc2cc(C#Cc3ccccc3C(F)(F)F)ccc2-c2nc(-c3c(C#N)cccc3C#N)[nH]c21 | Not Active | 298 nM | 15.9 nM | Not Active | Not Active | 81% | 32% | Not Active | 100% | Not Active | 29% | 24% | – | – | – | – | – | – | – | –
O=C(O)Cc1ccccc1Nc1c(Cl)cccc1Cl [DICLOFENAC] | – | – | – | – | – | – | – | – | – | – | – | – | 80% | – | – | – | – | – | – | –
CC1(C)Oc2cc(-c3cccc(C(F)(F)F)c3)ccc2-c2[nH]c(-c3c(F)cccc3Cl)nc21 | Not Active | 616 nM | 92.9 nM | Not Active | Not Active | 89% | 35% | Not Active | 93% | Not Active | 56% | 37% | – | 94.6% | 27.4% | > 10 µM | 8.35 µM | 91.4% | 99% | 2.65%
